Screening data as filed in PubChem.
Apaf1 inhib – inhibitors of human Apaf-1 apoptosome, primary screen, biochemical, DEVD-Rh110 fluorescence, uHTS | Apoptotic protease-activating factor 1 (Homo sapiens), O14727 | reconstituted apoptosome caspase-3 activity | inhibition, % at 20 µM | 0.71% of 330,000 active; active = inhibition of at least 40% at 20 µM;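 note: plate controls were DMSO wells for no effect and DEVD-CHO caspase inhibitor wells for full effect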
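detection = Rh110 fluorescence intensity | test system = biochemical Apaf-1 apoptosome reconstitution | also added = cytochrome c and DEVD-Rh110 substrate | schedule = 30 min plus 50 min, RT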
UBC13 inh – UBC13 polyubiquitin chain formation inhibitors, primary screen, biochemical, TR-FRET, uHTS; AID 485273, 2010; 0.47% of 330,000 active; inhibition, % at 20 µM; Ubiquitin-conjugating enzyme E2 N (Homo sapiens), P61088; in the data active = inhibition above about 45%, passing the limit was not always enough
Neddylation inh – inhibitors of cullin neddylation, primary screen, biochemical, TR-FRET, uHTS, NAE and Ubc12. calls only at 25 µM. 0.58% of 360,000 active. AID 651699, 2012; in the data active = inhibition above about 36%
FID counter – compounds displacing fluorescent DNA intercalator, primary screen, artefact control for HCV NS3 helicase inhibitor project, biochemical, FID fluorescence; DNA fluorescent intercalator displacement; inhibition, % at 7.9 µM; 0.17% of 290,000 active; AID 1845, 2009; in the data active = inhibition above about 37%;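 note: 0% = vehicle and 100% = reference compound; higher means more ethidium bromide displaced from hairpin DNA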
RAD52 anneal inh – RAD52 DNA annealing inhibitors, primary screen, biochemical, FRET, single point, set 2; recombinant RAD52 DNA annealing, FRET fluorescence; inhibition, % at 18.7 µM; DNA repair protein RAD52 homolog (Homo sapiens), P43351; 0.46% of 360,000 active; AID 651710, 2012;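 active = every replicate showing at least 50% inhibition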
RAD54 branch – inhibitors of human RAD54 branch migration, primary screen, biochemical, fluorescence, single point; DNA repair and recombination protein RAD54-like (Homo sapiens), Q92698; RAD54 Holliday junction branch migration, FAM/BHQ fluorescence; inhibition, % at 10.4 µM; 0.14% of 360,000 active; AID 602329, 2012;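 active = mean normalized replicate activity at least 40 and at least half of replicates scoring 40 or more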;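 note: 0% = median of neutral control wells and 100% = median of positive control wells; inhibitors cause a drop in the FAM fluorescence signal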
Target sequence (Q92698 whole entry, looked up): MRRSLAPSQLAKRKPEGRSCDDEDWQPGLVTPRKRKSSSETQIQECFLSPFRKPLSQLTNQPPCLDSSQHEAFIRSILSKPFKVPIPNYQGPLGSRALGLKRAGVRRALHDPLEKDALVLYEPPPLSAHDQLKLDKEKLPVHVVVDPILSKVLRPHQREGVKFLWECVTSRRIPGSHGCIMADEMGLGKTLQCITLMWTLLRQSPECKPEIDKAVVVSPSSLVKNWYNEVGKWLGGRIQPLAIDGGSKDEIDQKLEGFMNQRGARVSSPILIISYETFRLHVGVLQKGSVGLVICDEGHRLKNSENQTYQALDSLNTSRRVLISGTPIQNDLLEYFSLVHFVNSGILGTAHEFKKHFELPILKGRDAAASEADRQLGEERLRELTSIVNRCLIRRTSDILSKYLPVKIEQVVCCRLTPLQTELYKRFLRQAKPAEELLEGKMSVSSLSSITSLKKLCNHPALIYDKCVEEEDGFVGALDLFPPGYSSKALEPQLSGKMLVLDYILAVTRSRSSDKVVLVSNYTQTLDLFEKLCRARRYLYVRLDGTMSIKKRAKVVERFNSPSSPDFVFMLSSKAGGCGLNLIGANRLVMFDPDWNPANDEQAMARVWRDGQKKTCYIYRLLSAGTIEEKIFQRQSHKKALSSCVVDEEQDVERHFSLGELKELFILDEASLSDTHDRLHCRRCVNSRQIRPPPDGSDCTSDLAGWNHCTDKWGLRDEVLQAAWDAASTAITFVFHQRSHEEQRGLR
Active calls of the source: *; i = inactive; nt = no result given; + = active, no number; ! = not active in a repeat. Only some compounds are listed: those with a hit (about 1.6% of all), similar ones and a draw of the others.

SMILES | Apaf1 inhib | UBC13 inh | Neddylation inh | FID counter | RAD52 anneal inh | RAD54 branch
CCOC(=O)c1sc(N)nc1C(C)(C)C | -1 | 4 | i | -5 | nt | -11
O=c1c(C(c2ccc(O)cc2)c2c(O)nc3n(c2=O)CCS3)c(O)nc2n1CCS2 | 5 | -1 | i | 0 | nt | nt
CC1CCN(C(=O)CSc2nnc(Cn3c(=O)sc4ccccc43)n2C)CC1 | 43* | 8 | i | -9 | -8 | -7
O=C(C[C@@H]1CC[C@H]2[C@@H](COC[C@@H](O)CN2S(=O)(=O)c2ccc(F)cc2)O1)NCC1CCCCC1 | nt | nt | nt | nt | 70* | 3
Cc1cc2oc(=O)c(CC(=O)NCCCN(C)C)c(C)c2c2occ(C(C)(C)C)c12 | 26 | 43 | nt | 37* | nt | nt
O=c1oc(-c2cccnc2)nc2ccccc12 | -7 | -11 | i | 5 | nt | 0
C[C@@H](NC(=O)C[C@H]1C[C@H]2c3cc(NC(=O)Nc4ccccc4F)ccc3O[C@H]2[C@H](CO)O1)c1ccccc1 | nt | nt | nt | nt | -13 | 3
COc1ccc(Nc2cc(C(=O)NCCCN3CCOCC3)c3ccccc3n2)cc1OC | 1 | 5 | i | 32 | nt | -4
CC(C)N1CCc2c(sc(NC(=O)c3ccc4ccccc4c3)c2C(N)=O)C1 | 12 | 23 | + | 15 | i | -9
Fc1ccc(F)c(CN2[C@@H]3CNC[C@H]2C3c2ccc(-c3ccncc3)cc2)c1 (stereo not given in full) | nt | nt | nt | nt | 81*! | nt
COc1ccccc1-c1ccc(C2[C@H]3CNC[C@@H]2N3Cc2cc(-c3ccccc3)on2)cc1 (stereo not given in full) | nt | nt | nt | nt | 54* | nt
Cc1c(Br)c([N+](=O)[O-])nn1CC(=O)Nc1ccc2nc3n(c(=O)c2c1)CCCC3 | 0 | 2 | i | 64* | -10 | 12
CCN(CC)C(=O)COc1c(-c2ccco2)oc2ccccc2c1=O | -4 | -11 | i | -25 | -8 | -2
CC(C)[C@@H]1COCn2nncc2CC[C@H](Cc2ccccc2)C(=O)N1 | nt | nt | nt | nt | 6 | nt
CCCN(CC(=O)Nc1ccccc1C)C(=O)C1CC(=O)N(c2ccccc2OCC)C1 (stereo not given) | nt | nt | i | nt | 10 | -5
C[C@@H](CN1C2=NC[C@H](Cc3ccc(O)cc3)N2C[C@H]1Cc1ccc(O)cc1)NC(=O)CCC1CCCCC1 | 3 | 44 | i | 12 | 12 | 12
Cc1ccc(-c2ccc(C3[C@@H]4CN(Cc5cccnc5)C[C@H]3N4)cc2)cc1 (stereo not given in full) | nt | nt | nt | nt | 53*! | nt
CC(=O)N1CCN(C(=O)c2cccc(S(=O)(=O)N3CCN(c4ccc(F)cc4)CC3)c2)CC1 | 0 | 6 | i | nt | -14 | nt
Cc1ccc(-c2cc(C(=O)NCCCN3CCOCC3)c3ccccc3n2)cc1C | 7 | 23 | nt | 17 | -10 | -3
O=C(Nc1ccc(F)cc1)N1CC(=O)N2[C@H](C1)[C@H](c1ccc(C3=CCCC3)cc1)[C@@H]2CO | nt | nt | nt | nt | 1 | nt
O=C(O)C1CCN(c2nc(-c3ccccc3)nc3c2oc2ccccc23)CC1 | 3 | -16 | i | -9 | nt | 9
Cc1cccc(N=c2oc3cc(O)ccc3cc2C(N)=O)c1 | 6 | 9 | + | 1 | nt | -3
CNC[C@H](Cc1cccc2ccccc12)NC[C@H](CCSC)NCC1CCC(C(C)(C)C)CC1 (stereo not given in full) | 65* | 86* | nt | nt | nt | nt
C#CCOCCOCCOCCNc1nc(N2CCN(C(=O)CCCCCCCCCCNC(=O)[C@@H]([C@H](C)O)n3cc(C)nn3)CC2)nc(N2CCN(C(=O)CCCCCCCCCCNC(=O)[C@@H]([C@H](C)O)n3cc(C)nn3)CC2)n1 | 30 | 22 | i | nt | -7 | -5
O=C(c1cccc(S(=O)(=O)N2CCN(c3ccc(F)cc3)CC2)c1)N1CCCCCCC1 | 42* | 28 | i | nt | 11 | 17
SMILES | Apaf1 inhib | UBC13 inh | Neddylation inh | FID counter | RAD52 anneal inh | RAD54 branch
NC(COCc1ccccc1)c1csc(Nc2nncc3ccccc23)n1 (stereo not given) | nt | nt | i | nt | -44 | 1
COc1cccc(NC(=O)N2[C@H](CO)[C@H](c3ccccc3)[C@@H]2CNC(C)C)c1 | nt | nt | nt | nt | -122 | 1
O=C(O[C@@H]1OC2COC(=O)c3cc(O)c(O)c(O)c3-c3c(cc(O)c(O)c3O)C(=O)O[C@@H]([C@H]1O)[C@@H]2O)c1cc(O)c(O)c(O)c1 | nt | nt | + | -12 | nt | 6
Cc1nc2ccccc2c2oc(C(=O)NCCCN3CCCC3=O)cc12 | -3 | -2 | i | -11 | -4 | 8
CS(=O)(=O)N1C[C@H](O)COC[C@@H]2O[C@H](CC(=O)NCc3ccc(-c4ccccc4)cc3)CC[C@H]21 | nt | nt | nt | nt | 58* | 0
COc1ccc(CN(C)C[C@@H]2Oc3ccc(NC(=O)Nc4ccc(F)cc4)cc3C(=O)N([C@H](C)CO)C[C@H]2C)cc1 | nt | nt | nt | nt | 16 | 72*
O=C1c2ccccc2-c2onc3ccc(NCCCn4ccnc4)c1c23 | 6 | -326 | nt | 69* | nt | nt
CS(=O)(=O)Nc1ccccc1C(=O)Nc1cccc(Cl)c1 | -13 | 6 | + | 0 | -20 | 4
OCCN=c1cc(-c2ccccc2)oc2ccc(Cl)cc12 | 4 | 4 | i | 7 | nt | 82*
Nc1c(C(O)(C(F)(F)F)C(F)(F)F)cc(C(O)(C(F)(F)F)C(F)(F)F)c2ccccc12 | 14 | 6 | + | 14 | nt | -9
Cc1ccc(-c2ccc([C@@H]3[C@@H](CO)N4CCCCN(S(=O)(=O)c5cccc(C)c5)C[C@H]34)cc2)cc1 | nt | nt | nt | nt | 53* | 6
O=C1Cc2cc(S(=O)(=O)N3CCCCC3)ccc2N1 | 9 | 0 | i | -7 | -11 | -3
CN(C)CCN(C(=O)c1ccc(C(=O)c2ccccc2)cc1)c1nc2cc3c(cc2s1)OCCO3 | 10 | 38 | i | 16 | 63* | -4
C[C@H]1CCCCO[C@H](CN(C)C(=O)Nc2ccc3c(c2)OCO3)[C@@H](C)CN([C@@H](C)CO)C(=O)c2cc(NC(=O)CCC(F)(F)F)ccc2O1 | nt | nt | nt | nt | -8 | 5
CCOC(=O)Cc1csc(N/C(=N/S(=O)(=O)c2ccc(Cl)cc2)c2ccccc2)n1 | 63* | -5 | i | -32 | -13 | nt
CCN1CCN(c2cc(C)c3cc(NC(=O)CCC(=O)N4CCN(c5ccccc5)CC4)ccc3n2)CC1 | 6 | 5 | i | 17 | 19 | 7
C[C@H]1CN([C@@H](C)CO)C(=O)CCCn2cc(nn2)CO[C@@H]1CN(C)C(=O)Nc1ccc(N2CCN(C)CC2)cc1 | nt | nt | i | nt | 55*! | -9
Cc1noc(C)c1NC(=O)N[C@@H]1CC[C@H](CC(=O)N2CCCCC2)O[C@H]1CO | nt | nt | nt | nt | -6 | -6
CCC(C)NCCOCCOc1ccc(Cl)c2ccccc12 (stereo not given) | -4 | 14 | i | 51* | 30 | 27
Cc1noc(C)c1NC(=O)Nc1ccc2c(c1)C(=O)N([C@@H](C)CO)C[C@@H](C)[C@@H](CN(C)C(=O)Nc1cccc3ccccc13)O2 | nt | nt | nt | nt | -5 | -5
CO[C@H]1CN(C)C(=O)c2ccc(NC(=O)C3CC3)cc2OC[C@H](C)N(C(=O)c2ccccc2F)C[C@@H]1C | nt | nt | nt | nt | 5 | 3
CCN(CC(=O)NCc1cccs1)C(=O)C1CC(=O)N(c2ccc(OC)cc2OC)C1 (stereo not given) | 51* | -1 | i | nt | 2 | -5
C#CCOCCOCCOCCNc1nc(N2CCN(C(=O)[C@H]([C@@H](C)CC)n3cc([C@@H](N)Cc4ccc(O)cc4)nn3)CC2)nc(N2CCN(C(=O)[C@H](Cc3cc4ccccc4[nH]3)n3cc([C@@H](N)C(C)CC)nn3)CC2)n1 (stereo not given in full) | 49* | 78* | nt | 34 | nt | nt
